Measurements reported in ChEMBL document CHEMBL1152478, “Design, synthesis, and antifungal activity of triazole and benzotriazole derivatives” (2009).
Converted amounts (≈) assume the structure as drawn.

Tests used:
Format in all cases: functional
[1] = test system: Trichophyton mentagrophytes; experiment: Antifungal activity against Trichophyton mentagrophytes after 48 hrs by agar dilution method
Method in brief: (§1)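 Clinical isolates, purified and subcultured on SC, SCC and PDA media before testing. Compounds were dissolved as DMSO stocks and diluted into solid medium (PDA) for agar dilution. Inocula for molds and yeast came from 2- to 7-day mature colonies. The read-out was the minimum inhibitory concentration (MIC).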

Trichophyton rubrum = experiment: Antifungal activity against Trichophyton rubrum after 48 hrs by agar dilution method; method in brief: as §1
Microsporum canis = experiment: Antifungal activity against Microsporum canis after 48 hrs by agar dilution method; method in brief: as §1
Epidermophyton floccosum = experiment: Antifungal activity against Epidermophyton floccosum after 48 hrs by agar dilution method; method in brief: as §1
Candida albicans = experiment: Antifungal activity against Candida albicans after 48 hrs by agar dilution method; method in brief: as §1

Row | SMILES | MIC [1] [µg/mL] | MIC (Trichophyton rubrum) [µg/mL] | MIC (Microsporum canis) [µg/mL] | MIC (Epidermophyton floccosum) [µg/mL] | MIC (Candida albicans) [µg/mL]
1 | CCCCCn1cncn1 | 64 (≈ 460 µM) | 64 (≈ 460 µM) | 64 (≈ 460 µM) | 64 (≈ 460 µM) | –
2 | c1ccc(C(c2ccccc2)(c2ccccc2)n2nnc3ccccc32)cc1 | – | 64 (≈ 177 µM) | – | 64 (≈ 177 µM) | 64 (≈ 177 µM)
3 | COc1ccc(C(c2ccccc2)(c2ccccc2)n2nnc3ccccc32)cc1 | 64 (≈ 163 µM) | 64 (≈ 163 µM) | – | 64 (≈ 163 µM) | –
4 | OC(Cn1cncn1)(Cn1cncn1)c1ccc(F)cc1F [FLUCONAZOLE] | 1 (≈ 3.27 µM) | 32 (≈ 104 µM) | 16 (≈ 52.2 µM) | 0.25 (≈ 0.816 µM) | 32 (≈ 104 µM)
5 | COc1ccc(C(c2ccccc2)(c2ccccc2)n2cncn2)cc1 | 16 (≈ 46.9 µM) | 32 (≈ 93.7 µM) | 32 (≈ 93.7 µM) | 8 (≈ 23.4 µM) | –
6 | Clc1ccccc1C(c1ccccc1)(c1ccccc1)n1ccnc1 [CLOTRIMAZOLE] | 0.05 (≈ 0.145 µM) | 0.5 (≈ 1.45 µM) | 0.065 (≈ 0.188 µM) | 4 (≈ 11.6 µM) | 4 (≈ 11.6 µM)
7 | c1ccc(C(c2ccccc2)(c2ccccc2)n2cncn2)cc1 | 32 (≈ 103 µM) | 64 (≈ 206 µM) | 64 (≈ 206 µM) | 1 (≈ 3.21 µM) | –
8 | CCCCCCCCn1nnc2ccccc21 | 64 (≈ 277 µM) | 64 (≈ 277 µM) | 64 (≈ 277 µM) | 32 (≈ 138 µM) | –
9 | CCCCCn1nnc2ccccc21 | 32 (≈ 169 µM) | 32 (≈ 169 µM) | 16 (≈ 84.5 µM) | 16 (≈ 84.5 µM) | 32 (≈ 169 µM)
10 | CCCCCCCCn1cncn1 | 16 (≈ 88.3 µM) | 16 (≈ 88.3 µM) | 16 (≈ 88.3 µM) | 8 (≈ 44.1 µM) | 16 (≈ 88.3 µM)
11 | COc1ccc(C(c2ccccc2)(c2ccc(OC)cc2)n2nnc3ccccc32)cc1 | 64 (≈ 152 µM) | 32 (≈ 75.9 µM) | – | – | –
